Measured values taken from ChEMBL document CHEMBL1130354, “Bicyclo[2.2.1]heptane and 6,6-dimethylbicyclo[3.1.1]heptane derivatives: orally active, potent, and selective prostaglandin D2 receptor antagonists” (J Med Chem, 1997).

What was measured:
Prostacyclin receptor = Prostacyclin receptor (Homo sapiens, UniProt P43119); assay: Inhibition of cAMP formation by carbacyclin in Prostaglandin I2 receptor (IP) assay; format: functional
Summary of the method: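 Platelets (human) preincubated 10 min at 37 °C with graded compound levels plus IBMX, then exposed 2 min to 0.1 μM carbacyclin; cAMP formation inhibition read out; IC50 is mean of two or three measurements.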

[1] = biological target: T1, Prostaglandin D2 receptor (Homo sapiens, UniProt Q13258); assay: Inhibition of cAMP formation evoked by the prostaglandin D2 receptor in human platelets; format: functional
T1 sequence (Q13258 whole entry): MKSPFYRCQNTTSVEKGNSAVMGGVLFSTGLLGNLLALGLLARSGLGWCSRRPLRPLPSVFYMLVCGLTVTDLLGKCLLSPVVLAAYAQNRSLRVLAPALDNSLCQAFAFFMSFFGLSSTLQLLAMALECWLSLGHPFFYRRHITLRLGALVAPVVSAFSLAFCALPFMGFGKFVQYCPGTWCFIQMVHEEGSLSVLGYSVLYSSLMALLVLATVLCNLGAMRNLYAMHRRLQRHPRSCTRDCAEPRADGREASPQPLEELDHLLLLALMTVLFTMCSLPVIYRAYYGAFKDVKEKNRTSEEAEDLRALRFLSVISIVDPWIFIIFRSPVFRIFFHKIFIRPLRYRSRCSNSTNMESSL
Summary of the method: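 Human platelets preincubated 10 min at 37 °C with graded compound concentrations in presence of IBMX, then stimulated 2 min with 0.1 μM PGD2; inhibition of cAMP formation measured, IC50 derived.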

Thromboxane A2 receptor = biological target: T2, Thromboxane A2 receptor (Homo sapiens, UniProt P21731); assay: Inhibition of [3H]- (+)-S-145 specific binding to human platelet membranes in TXA2 receptor (TP) assay
T2 sequence (P21731 whole entry): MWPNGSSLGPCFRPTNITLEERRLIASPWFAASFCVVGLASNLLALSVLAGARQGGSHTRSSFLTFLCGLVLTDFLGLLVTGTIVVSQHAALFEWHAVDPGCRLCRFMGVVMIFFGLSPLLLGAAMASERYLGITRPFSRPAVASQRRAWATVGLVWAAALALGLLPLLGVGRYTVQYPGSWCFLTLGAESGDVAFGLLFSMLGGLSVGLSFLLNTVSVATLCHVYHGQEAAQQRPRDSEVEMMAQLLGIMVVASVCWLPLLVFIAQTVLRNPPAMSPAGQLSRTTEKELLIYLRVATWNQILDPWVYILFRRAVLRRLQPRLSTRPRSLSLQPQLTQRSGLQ
Summary of the method: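 Membranes from human platelets incubated 60 min at room temperature with 2 nM [3H](+)-S-145 plus graded compound concentrations; specific binding inhibition gives IC50.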

Cavia porcellus [2] = assay: Inhibition of antigen-induced increase in intranasal pressure in actively sensitized guinea pigs at 1 mg/kg (iv); format: functional
Summary of the method: (§1)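 Actively sensitized guinea pigs; compound given iv 10 min before antigen challenge; antigen-induced rise in intranasal pressure measured, percent inhibition reported as mean ± SEM, n = 5–10/group; Student's t-test versus control.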

Cavia porcellus [3] = species: Cavia porcellus; assay: Dose required to inhibit 50% of antigen-induced increase in intranasal pressure; format: functional; conditions: po
Summary of the method: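 Oral dosing of actively sensitized guinea pigs 1 h before antigen challenge; rise in intranasal pressure recorded; dose giving 50% inhibition taken from dose–response data, n = 5–10 animals per point.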

Cavia porcellus [4] = species: Cavia porcellus; assay: Effect on PGD2-induced increase in vascular permeability in conjunctiva of normal guinea pigs; format: functional
Summary of the method: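 Normal guinea pigs; conjunctival microvascular permeability increase induced by topical 0.1% PGD2; dose producing 50% inhibition derived from dose–response data, n = 3–10 animals per point.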

Cavia porcellus [5] = species: Cavia porcellus; assay: Effect on antigen-induced increase in vascular permeability in conjunctiva of guinea pig which actively sensitized with ovalbumin; format: functional
Summary of the method: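 Guinea pigs actively sensitized with ovalbumin, challenged conjunctivally with antigen; increase in conjunctival microvascular permeability measured; ED50 from dose–response data, n = 3–10 animals per point.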

Cavia porcellus [6] = assay: Inhibition of increase in specific airway resistance by antigen inhalation in conscious guinea pigs (10 mg/kg); format: functional
Summary of the method: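 Conscious guinea pigs given compound po 1 h before antigen inhalation; increase in specific airway resistance measured; percent inhibition as mean ± SEM, n = 4–11 animals/group; Student's t-test versus control.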

[7] = biological target: T1, Prostaglandin D2 receptor; assay: Inhibition of [3H]PGD-2 specific binding to Prostaglandin D2 receptor from human platelet membranes
Summary of the method: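 Human platelet membranes incubated 60 min at 4 °C with 5 nM [3H]PGD2 and graded test compound concentrations; inhibition of specific binding measured, IC50 derived.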

Cavia porcellus [8] = assay: Inhibition of antigen-induced increase in intranasal pressure in actively sensitized guinea pigs at 3 mg/kg (iv); format: functional; summary of the method: as §1

Sequence of Prostacyclin receptor (P43119 whole entry): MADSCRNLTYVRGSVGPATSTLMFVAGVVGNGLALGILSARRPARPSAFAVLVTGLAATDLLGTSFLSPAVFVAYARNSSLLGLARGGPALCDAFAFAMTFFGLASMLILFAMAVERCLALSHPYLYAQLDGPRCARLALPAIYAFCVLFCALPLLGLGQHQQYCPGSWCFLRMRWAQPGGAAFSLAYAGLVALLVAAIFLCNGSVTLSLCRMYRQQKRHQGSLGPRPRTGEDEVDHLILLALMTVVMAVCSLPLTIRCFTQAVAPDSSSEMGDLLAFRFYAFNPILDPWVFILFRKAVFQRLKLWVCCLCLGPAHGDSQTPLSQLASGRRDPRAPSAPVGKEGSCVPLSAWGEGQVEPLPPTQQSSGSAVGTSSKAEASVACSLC

| SMILES | IC50 (Prostacyclin receptor) [nM] | IC50 [1] [nM] | IC50 (Thromboxane A2 receptor) [nM] | IC50 [7] [nM] | inhibition in vivo at 1 mg/kg (Cavia porcellus [2]) [%] | ED50 (Cavia porcellus [3]) [mg/kg] | ED50 (Cavia porcellus [4]) [mg/kg] | ED50 (Cavia porcellus [5]) [mg/kg] | Inhibition (Cavia porcellus [6]) [%] | inhibition in vivo at 3 mg/kg (Cavia porcellus [8]) [%] |
| --- | --- | --- | --- | --- | --- | --- | --- | --- | --- | --- |
| O=C(O)CCC/C=C\C[C@@H]1[C@H]2CC[C@H](C2)[C@H]1NS(=O)(=O)c1ccc(C#Cc2ccccc2)cc1 | > 10000 | 250 | 280 | 8.6 | 25 |  |  |  |  |  |
| O=C(O)CCC/C=C\C[C@@H]1[C@H]2CC[C@H](C2)[C@H]1NS(=O)(=O)c1ccc(/N=N/c2ccccc2)cc1 | > 10000 | 320 | 1300 | 27 |  |  |  |  |  |  |
| CC1(C)[C@H]2C[C@H](C/C=C\CCCC(=O)O)[C@@H](NC(=O)c3ccsc3)[C@@H]1C2 | > 10000 | 38 | 2100 | 1600 | 77 | 5.1 | 3.5 | 9.5 | 15 |  |
| CC1(C)[C@H]2C[C@H](C/C=C\CCCC(=O)O)[C@@H](NS(=O)(=O)c3ccc4oc5ccccc5c4c3)[C@@H]1C2 | > 10000 | > 1000 | 240 | 780 |  |  |  |  |  |  |
| CC1(C)[C@H]2C[C@H](C/C=C\CCCC(=O)O)[C@@H](NC(=O)c3ccccc3)[C@@H]1C2 | > 10000 | 360 | 810 | 5200 |  |  |  |  |  |  |
| CC1(C)[C@H]2C[C@H](C/C=C\CCCC(=O)O)[C@@H](NC(=O)c3csc4ccccc34)[C@@H]1C2 | > 10000 |  | 380 |  |  |  |  |  |  |  |
| O=C(O)CCC/C=C\C[C@@H]1[C@H]2CC[C@H](C2)[C@H]1NS(=O)(=O)c1ccc2cc(-c3ccccc3)[nH]c2c1 | > 10000 | 120 | 1200 | 47 | 60 | 7.2 |  |  |  |  |
| CC1(C)[C@H]2C[C@H](C/C=C\CCCC(=O)O)[C@@H](NC(=O)c3ccc[nH]3)[C@@H]1C2 | > 10000 | 64 | 3100 | 32 |  |  |  |  |  |  |
| CC1(C)[C@H]2C[C@H](C/C=C\CCCC(=O)O)[C@@H](NC(=O)c3csc4cc(O)ccc34)[C@@H]1C2 | > 10000 |  | 410 |  |  |  |  |  |  |  |

Now from value to compound, other results behind:

| IC50 (Prostacyclin receptor) [nM] | IC50 [1] [nM] | IC50 (Thromboxane A2 receptor) [nM] | IC50 [7] [nM] | SMILES | inhibition in vivo at 1 mg/kg (Cavia porcellus [2]) [%] | ED50 (Cavia porcellus [3]) [mg/kg] | ED50 (Cavia porcellus [4]) [mg/kg] | ED50 (Cavia porcellus [5]) [mg/kg] | Inhibition (Cavia porcellus [6]) [%] | inhibition in vivo at 3 mg/kg (Cavia porcellus [8]) [%] |
| --- | --- | --- | --- | --- | --- | --- | --- | --- | --- | --- |
| > 10000 | 5.6 | 210 |  | CC1(C)[C@H]2C[C@H](C/C=C\CCCC(=O)O)[C@@H](NC(=O)c3cccc4ccsc34)[C@@H]1C2 |  |  |  |  |  |  |
| > 10000 | 1 | 96 |  | CC1(C)[C@H]2C[C@H](C/C=C\CCCC(=O)O)[C@@H](NC(=O)c3csc4ccc(O)cc34)[C@@H]1C2 | 78 | 2.1 | 0.12 | 2 | 70 |  |
| 8900 | 420 | 670 | 1200 | O=C(O)CCC/C=C\C[C@@H]1[C@H]2CC[C@H](C2)[C@H]1NS(=O)(=O)c1ccc2ccccc2c1 | 54 |  |  |  |  |  |
| > 10000 | 780 | 1300 | 720 | O=C(O)CCC/C=C\C[C@@H]1[C@H]2CC[C@H](C2)[C@H]1NS(=O)(=O)c1ccc(Oc2ccccc2)cc1 | 25 |  |  |  |  |  |
| > 10000 | 380 | 150 | 540 | CC1(C)[C@H]2C[C@H](C/C=C\CCCC(=O)O)[C@@H](NC(=O)c3ccc(/N=N/c4ccccc4)cc3)[C@@H]1C2 |  |  |  |  |  |  |
| 7500 | 220 | 270 | 32 | CC1(C)[C@H]2C[C@H](C/C=C\CCCC(=O)O)[C@@H](NC(=O)c3ccc4oc5ccccc5c4c3)[C@@H]1C2 |  |  |  |  |  |  |
| 5000 | 450 | 1100 | 600 | O=C(O)CCC/C=C\C[C@@H]1[C@H]2CC[C@H](C2)[C@H]1NS(=O)(=O)c1ccc(-c2ccccc2)cc1 |  |  |  |  |  | 39 |
| 1400 | > 1000 |  | 3000 | O=C(O)CCC/C=C\C[C@@H]1[C@H]2CC[C@H](C2)[C@H]1NC(=O)c1ccc(/N=N/c2ccccc2)cc1 |  |  |  |  |  |  |
| > 10000 | 1.8 | 430 |  | CC1(C)[C@H]2C[C@H](C/C=C\CCCC(=O)O)[C@@H](NC(=O)c3csc4ccc(F)cc34)[C@@H]1C2 |  | 1 | 3.5 | 8.9 | 69 |  |
| 1500 | 70 | 1700 |  | O=C(O)CCC/C=C\C[C@@H]1[C@H]2CC[C@H](C2)[C@H]1NS(=O)(=O)c1ccc2oc3ccccc3c2c1 | 82 | 3.5 |  |  |  |  |
| 3400 | > 1000 | 740 | 1300 | CC1(C)[C@H]2C[C@H](C/C=C\CCCC(=O)O)[C@@H](NS(=O)(=O)c3ccc(/N=N/c4ccccc4)cc3)[C@@H]1C2 |  |  |  |  |  |  |
| 3300 | > 1000 | 0.13 | 4900 | O=C(O)CCC/C=C\C[C@H]1[C@@H]2CC[C@@H](C2)[C@@H]1NS(=O)(=O)c1ccc2ccccc2c1 | 6 |  |  |  |  |  |
| 5900 | 68 | > 10000 | 27 | COc1cc2c(cc1S(=O)(=O)N[C@@H]1[C@@H]3CC[C@@H](C3)[C@H]1C/C=C\CCCC(=O)O)oc1ccccc12 | 80 | 2.2 | 1.6 | 6.6 |  |  |
| 4500 | 250 |  | 1100 | O=C(O)CCC/C=C\C[C@@H]1[C@H]2CC[C@H](C2)[C@H]1NS(=O)(=O)c1ccc2oc3cc([N+](=O)[O-])ccc3c2c1 |  |  |  |  |  |  |
